Source: ChEMBL document CHEMBL2040727, “Substituted thiazoles VI. Synthesis and antitumor activity of new 2-acetamido- and 2 or 3-propanamido-thiazole analogs” (2012)

Experiments:
Assay type in all cases: functional
786-0 = assay: Growth inhibition of human 786-0 cells at 10 uM after 48 hrs by coulter counter analysis; conditions: 786-0, 48 h, read-out: GI
How it was run: (§1)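 Single-dose NCI 60-line panel screen of test compounds. Cells grown in RPMI 1640 with 10% FBS. Compounds dissolved in DMSO, then diluted in phosphate buffer saline (final DMSO below 1%). Wells run in duplicate at 6 × 10⁴ cells/ml. Controls held PBS and DMSO at matching dilutions. Incubation 48 h at 37 °C under humidified 5% CO2. Cells diluted tenfold in saline and counted by Coulter counter. Percent growth inhibition taken from mean-graph of treated-cell growth.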

SK-MEL-2 = assay: Growth inhibition of human SK-MEL-2 cells at 10 uM after 48 hrs by coulter counter analysis; conditions: SK-MEL-2, 48 h, read-out: GI; how it was run: as §1
SN12C = assay: Growth inhibition of human SN12C cells at 10 uM after 48 hrs by coulter counter analysis; conditions: read-out: GI; how it was run: as §1
SF-539 = assay: Growth inhibition of human SF539 cells at 10 uM after 48 hrs by coulter counter analysis; conditions: SF-539, 48 h, read-out: GI; how it was run: as §1
CCRF-CEM = assay: Growth inhibition of human CCRF-CEM cells at 10 uM after 48 hrs by coulter counter analysis; conditions: read-out: GI; how it was run: as §1
NCI-H23 = assay: Growth inhibition of human NCI-H23 cells at 10 uM after 48 hrs by coulter counter analysis; conditions: NCI-H23, 48 h, read-out: GI; how it was run: as §1
T47D = assay: Growth inhibition of human T47D cells at 10 uM after 48 hrs by coulter counter analysis; conditions: read-out: GI
How it was run: (§2)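 Single-dose screen in the NCI 60 cell line panel. Cells grown in RPMI 1640 with 10% FBS. Compounds dissolved in DMSO and diluted in phosphate buffered saline, final DMSO under 1%. Duplicate wells seeded from culture at 6 × 10⁴ cells/ml. Incubated 48 h at 37 °C, humidified, 5% CO2. Cells diluted tenfold in saline and Coulter-counted. Percent growth inhibition computed against PBS/DMSO controls.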

ACHN = assay: Growth inhibition of human ACHN cells at 10 uM after 48 hrs by coulter counter analysis; conditions: read-out: GI; how it was run: as §1
NCI-H322M = assay: Growth inhibition of human NCI-H322M cells at 10 uM after 48 hrs by coulter counter analysis; conditions: read-out: GI; how it was run: as §1
Malme-3M = assay: Growth inhibition of human MALME-3M cells at 10 uM after 48 hrs by coulter counter analysis; conditions: read-out: GI; how it was run: as §1
SNB-75 = assay: Growth inhibition of human SNB75 cells at 10 uM after 48 hrs by coulter counter analysis; conditions: SNB-75, 48 h, read-out: GI; how it was run: as §2
IGROV-1 = assay: Growth inhibition of human IGROV1 cells at 10 uM after 48 hrs by coulter counter analysis; conditions: IGROV-1, 48 h, read-out: GI; how it was run: as §1
MDA-MB-435 = assay: Growth inhibition of human MDA-MB-435 cells at 10 uM after 48 hrs by coulter counter analysis; conditions: MDA-MB-435, 48 h, read-out: GI; how it was run: as §1
SK-MEL-28 = assay: Growth inhibition of human SK-MEL-28 cells at 10 uM after 48 hrs by coulter counter analysis; conditions: SK-MEL-28, 48 h, read-out: GI; how it was run: as §1
CAKI-1 = assay: Growth inhibition of human Caki1 cells at 10 uM after 48 hrs by coulter counter analysis; conditions: CAKI-1, 48 h, read-out: GI; how it was run: as §1
MCF7 = assay: Growth inhibition of human MCF7 cells at 10 uM after 48 hrs by coulter counter analysis; conditions: MCF7, 48 h, read-out: GI; how it was run: as §1
HCT-116 = assay: Growth inhibition of human HCT116 cells at 10 uM after 48 hrs by coulter counter analysis; conditions: HCT-116, 48 h, read-out: GI; how it was run: as §1
MDA-MB-468 = assay: Growth inhibition of human MDA-MB-468 cells at 10 uM after 48 hrs by coulter counter analysis; conditions: MDA-MB-468, 48 h, read-out: GI; how it was run: as §1
SR = assay: Growth inhibition of human SR cells at 10 uM after 48 hrs by coulter counter analysis; conditions: read-out: GI; how it was run: as §2
COLO 205 = assay: Growth inhibition of human COLO205 cells at 10 uM after 48 hrs by coulter counter analysis; conditions: COLO 205, 48 h, read-out: GI; how it was run: as §1
NCI-H460 = assay: Growth inhibition of human NCI-H460 cells at 10 uM after 48 hrs by coulter counter analysis; conditions: NCI-H460, 48 h, read-out: GI; how it was run: as §1
HL-60(TB) = assay: Growth inhibition of human HL-60(TB) cells at 10 uM after 48 hrs by coulter counter analysis; conditions: HL-60, 48 h, read-out: GI
How it was run: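 Cells grown in RPMI 1640 with 10% FBS. Compound was dissolved in DMSO and diluted in PBS (under 1% DMSO final), then added in duplicate wells to culture at 6 × 10⁴ cells/ml. PBS/DMSO vehicle controls were included. Incubated at 37 °C, humidified 5% CO₂, for 48 h. Cells were diluted 10-fold in saline and Coulter-counted. Single-dose NCI-60 screen, read as percent growth inhibition.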

EKVX = assay: Growth inhibition of human EKVX cells at 10 uM after 48 hrs by coulter counter analysis; conditions: read-out: GI; how it was run: as §1
SNB-19 = assay: Growth inhibition of human SNB19 cells at 10 uM after 48 hrs by coulter counter analysis; conditions: SNB-19, 48 h, read-out: GI; how it was run: as §1
KM12 = assay: Growth inhibition of human KM12 cells at 10 uM after 48 hrs by coulter counter analysis; conditions: KM12, 48 h, read-out: GI; how it was run: as §1
OVCAR-3 = assay: Growth inhibition of human OVCAR3 cells at 10 uM after 48 hrs by coulter counter analysis; conditions: OVCAR-3, 48 h, read-out: GI; how it was run: as §1
LOX IMVI = assay: Growth inhibition of human LOXIMVI cells at 10 uM after 48 hrs by coulter counter analysis; conditions: read-out: GI; how it was run: as §1
OVCAR-8 = assay: Growth inhibition of human OVCAR8 cells at 10 uM after 48 hrs by coulter counter analysis; conditions: OVCAR-8, 48 h, read-out: GI; how it was run: as §1
PC-3 = assay: Growth inhibition of human PC3 cells at 10 uM after 48 hrs by coulter counter analysis; conditions: PC-3, 48 h, read-out: GI; how it was run: as §1
BT-549 = assay: Growth inhibition of human BT549 cells at 10 uM after 48 hrs by coulter counter analysis; conditions: BT-549, 48 h, read-out: GI; how it was run: as §1
M14 = assay: Growth inhibition of human M14 cells at 10 uM after 48 hrs by coulter counter analysis; conditions: M14, 48 h, read-out: GI; how it was run: as §1
MOLT-4 = assay: Growth inhibition of human MOLT4 cells at 10 uM after 48 hrs by coulter counter analysis; conditions: MOLT-4, 48 h, read-out: GI; how it was run: as §1
HOP-92 = assay: Growth inhibition of human HOP92 cells at 10 uM after 48 hrs by coulter counter analysis; conditions: HOP-92, 48 h, read-out: GI; how it was run: as §1
HCC 2998 = assay: Growth inhibition of human HCC2998 cells at 10 uM after 48 hrs by coulter counter analysis; conditions: HCC 2998, 48 h, read-out: GI; how it was run: as §1

Row | Structure (SMILES) | inhibition of growth at 10 µM (786-0) [%] | inhibition of growth at 10 µM (SK-MEL-2) [%] | inhibition of growth at 10 µM (SN12C) [%] | inhibition of growth at 10 µM (SF-539) [%] | inhibition of growth at 10 µM (CCRF-CEM) [%] | inhibition of growth at 10 µM (NCI-H23) [%] | inhibition of growth at 10 µM (T47D) [%] | inhibition of growth at 10 µM (ACHN) [%] | inhibition of growth at 10 µM (NCI-H322M) [%] | inhibition of growth at 10 µM (Malme-3M) [%] | inhibition of growth at 10 µM (SNB-75) [%] | inhibition of growth at 10 µM (IGROV-1) [%] | inhibition of growth at 10 µM (MDA-MB-435) [%] | inhibition of growth at 10 µM (SK-MEL-28) [%] | inhibition of growth at 10 µM (CAKI-1) [%] | inhibition of growth at 10 µM (MCF7) [%] | inhibition of growth at 10 µM (HCT-116) [%] | inhibition of growth at 10 µM (MDA-MB-468) [%] | inhibition of growth at 10 µM (SR) [%] | inhibition of growth at 10 µM (COLO 205) [%] | further results
1 | CC(C(=O)Nc1nccs1)N1CCN(C)CC1 (configuration not stated) | < 10 | < 10 | < 10 | < 10 | < 10 | < 10 | < 10 | < 10 | < 10 | < 10 | 15.5 | < 10 | < 10 | < 10 | < 10 | < 10 | < 10 | < 10 | < 10 | < 10 | inhibition of growth at 10 µM (NCI-H460): < 10%; inhibition of growth at 10 µM (HL-60(TB)): 11.2%; inhibition of growth at 10 µM (EKVX): < 10%; inhibition of growth at 10 µM (SNB-19): < 10%; inhibition of growth at 10 µM (KM12): < 10%; inhibition of growth at 10 µM (OVCAR-3): < 10%; inhibition of growth at 10 µM (LOX IMVI): < 10%; inhibition of growth at 10 µM (OVCAR-8): < 10%; inhibition of growth at 10 µM (PC-3): < 10%; inhibition of growth at 10 µM (BT-549): < 10%; inhibition of growth at 10 µM (M14): < 10%; inhibition of growth at 10 µM (MOLT-4): < 10%; inhibition of growth at 10 µM (HOP-92): < 10%; inhibition of growth at 10 µM (HCC 2998): < 10%
2 | Cc1csc(NC(=O)C(C)N2CCN(C)CC2)n1 (configuration not stated) | < 10 | < 10 | 11.5 | < 10 | 41.1 | 19.8 | < 10 | < 10 | < 10 | 17.6 | < 10 | < 10 | 11.2 | < 10 | < 10 | 35.6 | 30.1 | 11.1 | < 10 | < 10 | inhibition of growth at 10 µM (NCI-H460): < 10%; inhibition of growth at 10 µM (HL-60(TB)): < 10%; inhibition of growth at 10 µM (EKVX): < 10%; inhibition of growth at 10 µM (SNB-19): < 10%; inhibition of growth at 10 µM (KM12): < 10%; inhibition of growth at 10 µM (OVCAR-3): < 10%; inhibition of growth at 10 µM (LOX IMVI): 46.4%; inhibition of growth at 10 µM (OVCAR-8): < 10%; inhibition of growth at 10 µM (PC-3): < 10%; inhibition of growth at 10 µM (BT-549): 13.3%; inhibition of growth at 10 µM (M14): 25.5%; inhibition of growth at 10 µM (MOLT-4): 12.1%; inhibition of growth at 10 µM (HOP-92): < 10%; inhibition of growth at 10 µM (HCC 2998): < 10%
3 | CC(C(=O)Nc1nccs1)N1CCN(c2ccccc2)CC1 (configuration not stated) | < 10 | < 10 | < 10 | < 10 | < 10 | < 10 | < 10 | < 10 | < 10 | < 10 | < 10 | < 10 | < 10 | < 10 | < 10 | < 10 | < 10 | < 10 | < 10 | < 10 | inhibition of growth at 10 µM (NCI-H460): < 10%; inhibition of growth at 10 µM (HL-60(TB)): < 10%; inhibition of growth at 10 µM (EKVX): < 10%; inhibition of growth at 10 µM (SNB-19): < 10%; inhibition of growth at 10 µM (KM12): < 10%; inhibition of growth at 10 µM (OVCAR-3): < 10%; inhibition of growth at 10 µM (LOX IMVI): < 10%; inhibition of growth at 10 µM (OVCAR-8): < 10%; inhibition of growth at 10 µM (PC-3): < 10%; inhibition of growth at 10 µM (BT-549): < 10%; inhibition of growth at 10 µM (M14): < 10%; inhibition of growth at 10 µM (MOLT-4): < 10%; inhibition of growth at 10 µM (HOP-92): < 10%; inhibition of growth at 10 µM (HCC 2998): < 10%
